# hK5 inh: human KLK5 protease inhibitors, primary screen, biochemical, 1536-well; recombinant hK5, fluorogenic AMC substrate cleavage; 210,000 tested, 0.59% active; inhibition, % at 5 µM; Kallikrein-5 (Homo sapiens), Q9Y337;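 active = inhibition of 40% or more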;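 note: 0% = enzyme controls without compound and 100% = no-enzyme blanks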
# Target sequence (Q9Y337 67-293 limits assumed): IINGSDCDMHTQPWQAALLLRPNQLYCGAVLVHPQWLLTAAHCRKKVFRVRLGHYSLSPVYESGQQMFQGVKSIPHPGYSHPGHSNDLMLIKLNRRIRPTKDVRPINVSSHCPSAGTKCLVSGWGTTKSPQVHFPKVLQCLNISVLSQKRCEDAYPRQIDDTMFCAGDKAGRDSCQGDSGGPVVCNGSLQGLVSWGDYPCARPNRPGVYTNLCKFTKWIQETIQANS
# Calpain2 inh: inhibitors of pig calpain II, primary screen, biochemical, fluorogenic peptide substrate, 1536-well; inhibition, % at 16 µM; purified calpain II, 30 min; 220,000 tested, 0.37% active; AID 1236, 2008;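 active = inhibition above about 50%, limit read from the data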
# FXIa inh: human FXIa protease inhibitors, primary screen, biochemical, 1536-well; inhibition, % at 5 µM; purified FXIa, Boc-Glu-Ala-Arg-AMC fluorogenic substrate; Coagulation factor XI (Homo sapiens), P03951; 220,000 tested, 0.14% active; AID 798, 2007;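 active = inhibition of at least 40%; inactive = inhibition below 40%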;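 note: fluorescence of freed AMC excited at 355 nm; 0% = enzyme without compound and 100% = no enzyme blank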
# thrombin 1536: human alpha-thrombin inhibitors, primary screen, counter-screen for coagulation protease inhibitor project, biochemical, 1536-well, fluorogenic AMC substrate. inhibition, % at 5 µM. 220,000 tested, 0.26% active. AID 1046, 2008. Prothrombin (Homo sapiens), P00734. Boc-VPR-AMC fluorogenic substrate cleavage;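 active = inhibition at or above 40%; inactive = inhibition below 40%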;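 note: 0% = enzyme with no compound and 100% = wells without enzyme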
#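 System – human alpha-thrombin protein · Reagent – Boc-VPR-AMC substrate, 15 µM final · Compound – 5 µM single dose in 0.2% DMSO · Schedule – reaction at room temperature · Technique – AMC fluorescence at 355 nm excitation and 460 nm emission · Read-out basis – % inhibition relative to enzyme controls and enzyme-free blanks · Control set – no-compound enzyme wells and no-enzyme blanks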
# FXIIa inh: human FXIIa protease inhibitors, primary screen, biochemical, 1536-well | Coagulation factor XII (Homo sapiens), P00748 | purified FXIIa, Boc-QGR-AMC fluorogenic substrate, 2 h | inhibition, % at 5 µM | 220,000 tested, 0.3% active | AID 800, 2007; in the data active = inhibition above about 40%;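 note: 0% = enzyme with no compound and 100% = blank without enzyme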
# Furin inhibitor: human furin inhibitors, primary screen, biochemical, fluorescence intensity; P09958; purified furin, fluorogenic substrate cleavage; inhibition, % at 20 µM or 30 µM; 220,000 tested, 0.061% active; in the data active = inhibition above about 25%
# Starred values were filed as active, the others as inactive; · = no result shown. An excerpt weighted towards active compounds, which were near 1.4% of everything screened.
SMILES,hK5 inh,Calpain2 inh,FXIa inh,thrombin 1536,FXIIa inh,Furin inhibitor
CCCCCCOc1ccc(/C(N)=N/O)cc1,1,34,1,4,9,-23
CC1(C)CC(=O)c2cnc(NC(=O)CCc3ccccc3)nc2C1,86*,14,12,14,26,-16
COc1ccc(OCC(=O)Nc2ccc(N3CCOCC3)cc2)c([N+](=O)[O-])c1,-11,-27,-4,-11,-7,-16
O=C(CN1CCN(c2ccccn2)CC1)Nc1ccc(Oc2ccccc2)cc1,-7,30,27,2,56*,-15
CCCCc1nc2ccccc2c(NC(=O)CN2CCCC2)c1CCC,-5,-16,8,3,14,-18
COC(=O)CSc1nnnn1-c1ccccc1,-16,-6,4,0,17,-15
O=[N+]([O-])c1ccc(OCC(O)CN2CCN(c3ccccc3F)CC2)cc1 (centres undefined),-4,57*,-4,-9,7,-11
O=C(Nc1ccc(Cl)cc1)Nc1nc(-c2sccc2Br)cs1,5,14,-6,-4,-6,-23
CN1CCc2c(OCC(=O)N3CCCc4ccccc43)cccc2C1=O,-6,-28,-4,-1,7,-14
COc1cccc(C(=O)NC2CCN(C(=O)N3c4ccccc4Sc4ccccc43)CC2)c1,-8,40,1,1,12,-19
CN(CC(=O)Nc1ccc(C#N)cc1)Cc1ccc(Cl)cc1Cl,52*,25,-2,25,23,-7
COc1cccc(C(=O)SC2=NCCS2)c1,60*,22,21,14,22,-18
c1ccc(CNc2ncnc3c2ncn3C2CCCCO2)cc1 (centres undefined),-2,-19,2,-23,4,-16
Cc1cc(N/N=C/c2ccc(O)cc2)nc(NS(=O)(=O)c2ccccc2)n1,47*,20,10,35,6,-7
Cc1cc(/C=C\c2ccccc2)nc2ccccc12,50*,28,32,6,24,2
Cc1ccc(N2C(=S)NC3c4ccccc4OC2(C)C3C(=O)N(C)C)cc1 (centres undefined),5,-27,0,44*,15,-28
CCOC(=O)c1ccc(NC(=S)NN2CCN(C)CC2)cc1,12,-9,-9,-23,1,-22
CCCCOc1cccc(C(=O)N(Cc2ccco2)C2CCS(=O)(=O)C2)c1 (centres undefined),-9,-24,5,1,15,-25
COc1ccc(C2=CC(c3ccc(OC)c(OC)c3)NC(=S)N2)cc1 (centres undefined),3,-10,6,-20,1,5
CCCOC(=O)c1ccc(Oc2cn[nH]c2-c2ccc(OCC)cc2O)cc1,8,53*,2,-4,9,-6
O=c1[nH]c2ccccc2nc1-c1ccc(Cl)cc1,3,-86,5,4,10,4
COC(=O)c1c(C(=O)OC)c(-c2ccccc2)n2c1CS(=O)(=O)C2,-9,-7,-1,-2,6,-24
O=c1[nH]c(CN2CCN(Cc3ccccc3)CC2)nc2scc(-c3ccccc3)c12,0,-24,1,1,9,-21
CCOC(=O)CN(c1cccc(C(C)=O)c1)S(C)(=O)=O,44*,18,-5,6,20,-3
C[n+]1nc(Nc2cccc3ccccc23)sc1-c1ccc(C(=O)O)cc1,5,-27,5,2,9,-26
SMILES,hK5 inh,Calpain2 inh,FXIa inh,thrombin 1536,FXIIa inh,Furin inhibitor
COc1ccccc1NS(=O)(=O)c1ccc(O)c(C(=O)OCC(=O)c2ccc(Cl)cc2Cl)c1,32,-21,49*,29,32,2
O=S(=O)(c1ccc(NC(=S)Nc2ccc(OC(F)F)cc2)cc1)N1CCOCC1,-10,22,4,-2,14,-6
COC(=O)c1ccc(NC(=O)CNC(=O)C2CCCCC2)cc1,-15,5,-1,0,11,-14
C=CCn1c(O)c(N=NC(=S)Nc2ccccc2F)c2cc(S(=O)(=O)N3CCOCC3)ccc21,20,-148,35,-2,55*,-5
CNC(=O)CC1C(=O)N(Cc2ccccc2)C(=S)N1NC(=O)c1cccc(F)c1 (centres undefined),-3,-5,10,-1,5,-15
Cc1nnc(Nc2ccc(C(=O)NCCO)cc2)c2ccccc12,13,-19,6,6,14,-12
O=C(O)c1ccc(/C=C2\SC(=S)N(Nc3ccccc3)C2=O)cc1,29,18,49*,19,41*,14
CC1CCCN(C(=O)C2CCCN(S(=O)(=O)c3cccc4nsnc34)C2)C1 (centres undefined),-14,-19,-1,-10,44*,-16
CCn1ncc(C2=NOC(C(=O)NCc3ccc(OC)cc3)C2)c1C (centres undefined),0,-5,-1,-4,5,-9
COCCCNC(=O)C(F)(F)C(F)(F)C(=O)NCCCOC,122*,5,19,9,27,-28
C=C(C)CNC(=S)Nc1cccc(N)n1,41*,18,48*,11,20,0
O=C(NC1CCCC1)C(c1ccccn1)N(C(=O)c1csnn1)C1CCCCC1 (centres undefined),-5,6,21,-1,28,-23
COc1ccc(-n2ncc(S(=O)(=O)c3ccccc3)c2-c2ccc(Cl)cc2)cc1,-14,52*,-4,-14,8,-19
NNC(=O)c1n[nH]c(=O)c2ccccc12,-3,-10,-4,-7,4,-19
Nc1c(C(=O)NCc2cccnc2)sc(=S)n1-c1ccccc1,35,32,15,38,42*,-10
Cc1onc(C(=O)Nc2cccnc2Cl)c1[N+](=O)[O-],-8,-7,-5,-6,-2,-14
O=C(NC1CCCCC1)C1CCN(S(=O)(=O)N2CCCCCC2)CC1,2,1,3,4,14,-25
CCN(CC)S(=O)(=O)c1cc(NS(=O)(=O)c2ccc(Cl)c(C(=O)O)c2)ccc1C,2,3,0,-1,4,-8
CSc1cccc(NC(=O)C2CCN(C(=O)c3ccccc3C)CC2)c1,-10,-13,-1,-9,0,-22
Cc1cccc(NC(=S)NCc2ccco2)n1,1,5,0,-15,2,-16
CCCC(=O)NC(=S)Nc1ccc(S(=O)(=O)Nc2ccc(OCC)cc2)cc1,-8,25,-2,-8,2,-26
Cc1oc(-c2ccccc2)nc1Cn1cccc1C1=NC(c2ccccc2)CO1 (centres undefined),101*,22,0,14,3,-19

# High-throughput results as filed in PubChem.
